Source: ChEMBL document CHEMBL2176949 (J Med Chem, 2012)

How the values were obtained:
[1] = molecular target: Neuronal acetylcholine receptor; alpha4/beta2 (Rattus norvegicus, UniProt P09483+P12390); test: Binding affinity to rat alpha4beta2 nAChR
[2] = molecular target: T1, Neuronal acetylcholine receptor subunit alpha-7 (Rattus norvegicus, UniProt Q05941); test: Binding affinity to rat alpha7 nAChR
[3] = molecular target: T1, Neuronal acetylcholine receptor subunit alpha-7; test: Binding affinity to rat alpha7 nAChR expressed in Xenopus laevis oocytes; type: cell-based, Oocyte
[4] = molecular target: T1, Neuronal acetylcholine receptor subunit alpha-7; test: Agonist activity at rat alpha7 nAChR expressed in Xenopus laevis oocytes by two-electrode voltage clamp assay; type: functional, cell-based, Oocyte
[5] = molecular target: T2, Neuronal acetylcholine receptor; alpha4/beta2 (Homo sapiens, UniProt P17787+P43681); test: Agonist activity at human alpha4beta2 nAChR expressed in human SH-EP1 cells by whole cell voltage clamp based electrophysiology method relative to 1 mM acetylcholine; type: functional
In short: (§1)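 Whole-cell voltage clamp at -60 mV, room temperature (22 ± 1 °C), one cell per agonist load, Dynaflow fast application. Agonist applied 1 s for α4β2 and 0.5 s for α7, with 30 s washout. Tris-based pipette solution, pH 7.3. Concentration-response data fitted to the Hill equation, with α4β2 fitted as the sum of two Hill equations. Max % relative to 1 mM ACh.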

[6] = Agonist activity at rat alpha7 nAChR T6'S59 mutant expressed in rat GH4C1 cells by whole cell voltage clamp based electrophysiology method; type: functional; conditions: GH4-C1; in short: as §1
[7] = molecular target: T3, Neuronal acetylcholine receptor; alpha3/beta4 (Homo sapiens, UniProt P30926+P32297); test: Agonist activity at human alpha3beta4 nAChR expressed in human SH-SY5Y cells assessed as increase in calcium flux by FLIPR relative to 10 uM nicotine; type: functional, cell-based
[8] = molecular target: Neuronal acetylcholine receptor subunit alpha-7 (Homo sapiens, UniProt P36544); test: Displacement of [3H]epibatidine from human alpha7 nAChR expressed in human HEK/RIC3 cells; type: cell-based
In short: (§2)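 Binding to membranes from the cell lines: homogenised in PBS pH 7.4, spun at 40000g for 20 min at 4 °C, then incubated 2 h on ice in PBS with competitor (0.001 nM to 100 μM) and radioligand. Filters washed in ice-cold PBS and counted by scintillation. IC50 from nonlinear regression; Ki by Cheng-Prusoff. Minimum of three assays, ± SEM.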

[9] = molecular target: Nicotinic acetylcholine receptor alpha6/alpha3/beta2/beta3 (Rattus norvegicus, UniProt P04757+P12390+P12391+P43143); test: Agonist activity at alpha6/alpha3beta2beta3 nAChR in Sprague-Dawley rat striatal synaptosomes assessed as induction of dopamine release; type: functional, subcellular, Brain
[10] = molecular target: T2, Neuronal acetylcholine receptor; alpha4/beta2; test: Agonist activity at human alpha4beta2 nAChR high sensitivity form expressed in human SH-EP1 cells assessed as increase in calcium flux by FLIPR; type: functional, cell-based
[11] = Agonist activity at rat alpha7 nAChR T6'S59 mutant expressed in rat GH4C1 cells by whole cell voltage clamp based electrophysiology method relative to 1 mM acetylcholine; type: functional, GH4-C1; in short: as §1
[12] = molecular target: T2, Neuronal acetylcholine receptor; alpha4/beta2; test: Displacement of [3H]nicotine from human alpha4beta2 nAChR expressed in human SH-EP1 cells; type: cell-based; in short: as §2
[13] = molecular target: T2, Neuronal acetylcholine receptor; alpha4/beta2; test: Agonist activity at human alpha4beta2 nAChR low sensitivity form expressed in human SH-EP1 cells assessed as increase in calcium flux by FLIPR relative to 10 uM nicotine; type: functional, cell-based
[14] = molecular target: T2, Neuronal acetylcholine receptor; alpha4/beta2; test: Agonist activity at human alpha4beta2 nAChR expressed in human SH-EP1 cells by whole cell voltage clamp based electrophysiology method; type: functional; in short: as §1
[15] = Agonist activity at human nAChR alpha6/alpha3beta2beta3 V273S mutant expressed in HEK293T cells by FLIPR; type: functional, cell-based; conditions: HEK-293T
[16] = molecular target: Nicotinic acetylcholine receptor alpha6/alpha3/beta2/beta3 (Rattus norvegicus) (UniProt P04757+P12390+P12391+P43143); test: Agonist activity at alpha6/alpha3beta2beta3 nAChR in Sprague-Dawley rat striatal synaptosomes assessed as induction of dopamine release relative to 10 uM nicotine; type: functional, subcellular; conditions: Brain
[17] = molecular target: T3, Neuronal acetylcholine receptor; alpha3/beta4; test: Displacement of [3H]epibatidine from human alpha3beta4 nAChR expressed in human SH-SY5Y cells; type: cell-based; in short: as §2
[18] = molecular target: T2, Neuronal acetylcholine receptor; alpha4/beta2; test: Agonist activity at human alpha4beta2 nAChR high sensitivity form expressed in human SH-EP1 cells assessed as increase in calcium flux by FLIPR relative to 10 uM nicotine; type: functional, cell-based
[19] = molecular target: T2, Neuronal acetylcholine receptor; alpha4/beta2; test: Agonist activity at human alpha4beta2 nAChR low sensitivity form expressed in human SH-EP1 cells assessed as increase in calcium flux by FLIPR; type: functional, cell-based
[20] = Agonist activity at human nAChR alpha6/alpha3beta2beta3 V273S mutant expressed in HEK293T cells by FLIPR relative to 10 uM nicotine; type: functional, HEK-293T
[21] = molecular target: Neuronal acetylcholine receptor; alpha3/alpha6/beta2/beta3 (Homo sapiens, UniProt P17787+P32297+Q05901+Q15825); test: Displacement of [3H]epibatidine from human alpha6/alpha3beta2beta3 nAChR expressed in HEK293T cells
[22] = molecular target: T3, Neuronal acetylcholine receptor; alpha3/beta4; test: Agonist activity at human alpha3beta4 nAChR expressed in human SH-SY5Y cells assessed as increase in calcium flux by FLIPR; type: functional, cell-based
Homo sapiens [23] = organism: Homo sapiens; test: Ratio of EC50 for human nAChR alpha6/alpha3beta2beta3 V273S mutant to Ki for human alpha6/alpha3beta2beta3 nAChR
Homo sapiens [24] = organism: Homo sapiens; test: Selectivity index, ratio of Ki for human alpha3beta4 nAChR to Ki for human alpha4beta2 nAChR
[25] = molecular target: Neuronal acetylcholine receptor subunit alpha-7 (Mus musculus, UniProt P49582)

T3 sequence (P30926 whole entry): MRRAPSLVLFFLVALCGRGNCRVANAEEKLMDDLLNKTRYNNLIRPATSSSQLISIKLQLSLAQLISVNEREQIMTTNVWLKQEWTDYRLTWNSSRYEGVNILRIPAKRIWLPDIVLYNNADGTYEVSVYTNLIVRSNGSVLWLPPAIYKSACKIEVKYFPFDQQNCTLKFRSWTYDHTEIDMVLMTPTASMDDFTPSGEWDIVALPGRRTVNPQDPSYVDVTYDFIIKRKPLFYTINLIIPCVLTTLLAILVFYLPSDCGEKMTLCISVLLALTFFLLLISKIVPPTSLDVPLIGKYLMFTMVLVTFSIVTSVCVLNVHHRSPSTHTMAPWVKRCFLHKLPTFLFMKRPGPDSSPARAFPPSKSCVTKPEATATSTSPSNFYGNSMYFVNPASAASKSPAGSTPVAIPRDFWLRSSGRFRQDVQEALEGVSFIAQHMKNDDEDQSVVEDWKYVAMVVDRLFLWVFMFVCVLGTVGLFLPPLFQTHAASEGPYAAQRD
T3 sequence (P32297 whole entry): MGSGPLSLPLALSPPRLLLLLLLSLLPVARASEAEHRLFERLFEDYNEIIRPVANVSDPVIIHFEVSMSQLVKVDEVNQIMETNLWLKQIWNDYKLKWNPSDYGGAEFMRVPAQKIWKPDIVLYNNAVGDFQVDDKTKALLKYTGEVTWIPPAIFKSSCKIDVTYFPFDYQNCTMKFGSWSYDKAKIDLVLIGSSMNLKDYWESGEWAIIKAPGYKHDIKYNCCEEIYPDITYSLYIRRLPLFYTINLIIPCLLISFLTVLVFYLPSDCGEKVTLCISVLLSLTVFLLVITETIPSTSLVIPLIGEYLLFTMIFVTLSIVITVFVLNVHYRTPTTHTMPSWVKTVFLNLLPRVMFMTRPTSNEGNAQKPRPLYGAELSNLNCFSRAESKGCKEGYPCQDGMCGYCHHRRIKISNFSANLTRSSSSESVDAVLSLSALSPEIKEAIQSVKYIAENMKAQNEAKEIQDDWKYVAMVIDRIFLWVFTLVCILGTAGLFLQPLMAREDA
Nicotinic acetylcholine receptor alpha6/alpha3/beta2/beta3, sequence (P04757 whole entry): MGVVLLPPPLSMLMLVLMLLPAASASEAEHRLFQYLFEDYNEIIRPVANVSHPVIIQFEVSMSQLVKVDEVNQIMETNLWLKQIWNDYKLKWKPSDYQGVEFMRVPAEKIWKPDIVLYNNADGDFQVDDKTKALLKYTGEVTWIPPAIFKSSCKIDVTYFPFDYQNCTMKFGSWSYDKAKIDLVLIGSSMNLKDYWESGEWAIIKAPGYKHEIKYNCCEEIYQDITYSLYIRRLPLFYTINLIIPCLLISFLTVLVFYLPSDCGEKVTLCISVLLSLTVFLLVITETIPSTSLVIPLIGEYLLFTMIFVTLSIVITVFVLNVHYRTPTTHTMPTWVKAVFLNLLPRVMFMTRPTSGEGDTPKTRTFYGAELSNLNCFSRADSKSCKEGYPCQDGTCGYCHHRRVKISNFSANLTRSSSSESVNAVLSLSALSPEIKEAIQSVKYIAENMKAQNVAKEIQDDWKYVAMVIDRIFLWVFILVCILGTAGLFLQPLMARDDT
Nicotinic acetylcholine receptor alpha6/alpha3/beta2/beta3, sequence (P12390 whole entry): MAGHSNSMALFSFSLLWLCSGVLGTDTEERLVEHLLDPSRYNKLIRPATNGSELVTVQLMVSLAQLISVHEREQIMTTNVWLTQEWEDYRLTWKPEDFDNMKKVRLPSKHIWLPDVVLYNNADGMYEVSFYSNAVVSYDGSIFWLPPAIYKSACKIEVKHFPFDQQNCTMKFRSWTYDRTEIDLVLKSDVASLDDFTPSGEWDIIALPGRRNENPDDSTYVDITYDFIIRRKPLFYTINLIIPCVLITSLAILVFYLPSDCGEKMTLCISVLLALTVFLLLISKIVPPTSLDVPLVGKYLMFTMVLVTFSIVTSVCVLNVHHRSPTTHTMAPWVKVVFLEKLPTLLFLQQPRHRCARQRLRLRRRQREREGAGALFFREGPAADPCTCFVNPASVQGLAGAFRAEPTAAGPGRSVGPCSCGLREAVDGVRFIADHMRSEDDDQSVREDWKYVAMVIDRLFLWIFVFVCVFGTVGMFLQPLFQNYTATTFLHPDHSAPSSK
Nicotinic acetylcholine receptor alpha6/alpha3/beta2/beta3, sequence (P12391 whole entry): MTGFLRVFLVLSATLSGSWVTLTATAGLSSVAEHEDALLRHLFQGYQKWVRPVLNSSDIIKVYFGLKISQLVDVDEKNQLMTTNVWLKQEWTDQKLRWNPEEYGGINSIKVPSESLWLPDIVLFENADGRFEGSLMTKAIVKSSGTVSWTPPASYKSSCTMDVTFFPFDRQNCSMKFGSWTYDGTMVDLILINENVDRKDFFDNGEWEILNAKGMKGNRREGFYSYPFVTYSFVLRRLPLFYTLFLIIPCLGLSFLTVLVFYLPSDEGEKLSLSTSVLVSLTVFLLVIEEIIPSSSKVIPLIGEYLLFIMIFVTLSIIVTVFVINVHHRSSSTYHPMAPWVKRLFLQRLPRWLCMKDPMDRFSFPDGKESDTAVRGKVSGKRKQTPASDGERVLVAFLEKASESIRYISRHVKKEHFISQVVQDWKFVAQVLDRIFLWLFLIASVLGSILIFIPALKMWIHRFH
Nicotinic acetylcholine receptor alpha6/alpha3/beta2/beta3, sequence (P43143 whole entry): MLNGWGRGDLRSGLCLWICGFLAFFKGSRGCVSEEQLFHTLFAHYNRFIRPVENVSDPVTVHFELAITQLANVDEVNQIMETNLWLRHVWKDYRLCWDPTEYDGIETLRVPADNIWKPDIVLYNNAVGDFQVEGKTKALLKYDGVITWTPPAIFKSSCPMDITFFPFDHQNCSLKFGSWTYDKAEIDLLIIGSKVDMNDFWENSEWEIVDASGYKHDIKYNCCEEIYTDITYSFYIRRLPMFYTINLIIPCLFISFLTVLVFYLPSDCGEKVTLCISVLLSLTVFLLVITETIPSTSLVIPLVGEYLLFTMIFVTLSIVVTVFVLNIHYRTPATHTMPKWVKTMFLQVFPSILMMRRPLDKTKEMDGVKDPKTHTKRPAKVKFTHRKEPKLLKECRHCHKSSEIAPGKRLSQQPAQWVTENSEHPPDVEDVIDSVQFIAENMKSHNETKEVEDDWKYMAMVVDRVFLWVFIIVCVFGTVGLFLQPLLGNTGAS
Neuronal acetylcholine receptor; alpha3/alpha6/beta2/beta3, sequence (P17787 whole entry): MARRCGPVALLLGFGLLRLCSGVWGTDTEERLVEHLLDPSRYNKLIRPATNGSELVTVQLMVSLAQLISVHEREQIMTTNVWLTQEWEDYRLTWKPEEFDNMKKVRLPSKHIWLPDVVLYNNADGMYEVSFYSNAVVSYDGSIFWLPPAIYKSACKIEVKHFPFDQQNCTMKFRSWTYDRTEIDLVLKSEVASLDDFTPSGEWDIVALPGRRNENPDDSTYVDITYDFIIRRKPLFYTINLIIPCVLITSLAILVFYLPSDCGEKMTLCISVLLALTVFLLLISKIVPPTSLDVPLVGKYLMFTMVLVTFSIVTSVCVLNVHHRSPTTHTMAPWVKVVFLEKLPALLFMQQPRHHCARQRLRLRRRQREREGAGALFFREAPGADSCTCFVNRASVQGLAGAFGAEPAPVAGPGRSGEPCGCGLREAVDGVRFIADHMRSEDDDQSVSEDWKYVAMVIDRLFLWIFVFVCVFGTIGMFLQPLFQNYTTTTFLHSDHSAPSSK
Neuronal acetylcholine receptor; alpha3/alpha6/beta2/beta3, sequence (P32297 whole entry): as the sequence (P32297 whole entry) above
Neuronal acetylcholine receptor; alpha3/alpha6/beta2/beta3, sequence (Q15825 whole entry): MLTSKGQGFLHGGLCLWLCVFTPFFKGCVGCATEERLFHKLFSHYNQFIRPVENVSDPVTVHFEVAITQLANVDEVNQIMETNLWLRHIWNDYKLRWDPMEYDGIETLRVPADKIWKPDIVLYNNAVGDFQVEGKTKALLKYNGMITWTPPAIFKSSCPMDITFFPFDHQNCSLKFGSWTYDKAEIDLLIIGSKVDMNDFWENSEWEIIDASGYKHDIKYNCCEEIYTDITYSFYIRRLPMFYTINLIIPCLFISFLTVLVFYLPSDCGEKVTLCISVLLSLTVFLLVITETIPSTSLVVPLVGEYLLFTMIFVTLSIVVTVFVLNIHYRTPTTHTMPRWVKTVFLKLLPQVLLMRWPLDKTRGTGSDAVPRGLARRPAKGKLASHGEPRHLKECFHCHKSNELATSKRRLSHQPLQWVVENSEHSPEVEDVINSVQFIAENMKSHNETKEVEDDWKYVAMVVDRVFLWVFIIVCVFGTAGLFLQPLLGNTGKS
Neuronal acetylcholine receptor; alpha3/alpha6/beta2/beta3, sequence (Q05901 whole entry): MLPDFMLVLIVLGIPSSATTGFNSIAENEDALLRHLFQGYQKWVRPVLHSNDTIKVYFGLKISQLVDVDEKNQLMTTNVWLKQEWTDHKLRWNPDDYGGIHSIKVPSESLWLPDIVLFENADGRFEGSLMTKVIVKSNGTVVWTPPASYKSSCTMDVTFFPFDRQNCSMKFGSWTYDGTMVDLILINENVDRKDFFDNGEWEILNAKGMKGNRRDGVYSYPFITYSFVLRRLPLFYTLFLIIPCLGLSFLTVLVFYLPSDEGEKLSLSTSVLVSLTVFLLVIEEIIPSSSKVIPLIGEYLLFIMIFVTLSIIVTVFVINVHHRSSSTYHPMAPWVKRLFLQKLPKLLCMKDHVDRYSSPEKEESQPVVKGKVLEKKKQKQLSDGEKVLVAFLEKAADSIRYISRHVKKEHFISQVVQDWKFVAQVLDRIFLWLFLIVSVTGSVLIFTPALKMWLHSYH
Neuronal acetylcholine receptor subunit alpha-7 (Homo sapiens, UniProt P36544), sequence (P36544 whole entry): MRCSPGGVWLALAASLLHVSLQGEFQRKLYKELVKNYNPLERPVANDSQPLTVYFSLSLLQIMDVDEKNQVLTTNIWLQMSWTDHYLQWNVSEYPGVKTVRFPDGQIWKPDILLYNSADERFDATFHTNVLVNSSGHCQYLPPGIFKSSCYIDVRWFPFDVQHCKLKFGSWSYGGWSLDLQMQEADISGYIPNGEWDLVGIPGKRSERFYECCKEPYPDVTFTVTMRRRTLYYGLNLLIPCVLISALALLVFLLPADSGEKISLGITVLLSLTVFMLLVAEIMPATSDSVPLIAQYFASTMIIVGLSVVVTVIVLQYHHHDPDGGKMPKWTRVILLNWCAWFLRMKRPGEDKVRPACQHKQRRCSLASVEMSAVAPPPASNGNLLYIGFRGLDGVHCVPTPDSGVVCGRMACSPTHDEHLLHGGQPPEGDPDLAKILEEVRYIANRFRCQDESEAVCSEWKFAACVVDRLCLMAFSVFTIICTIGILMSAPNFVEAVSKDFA

SMILES | %max [5] | EC50 [6] | %max [7] | Ki [8] | EC50 [9] | EC50 [10] | %max [11] | Ki [12] | %max [13] | EC50 [14] | EC50 [15] | %max [16] | Ki [17] | %max [18] | EC50 [19] | %max [20] | Ki [21] | EC50 [22] | other results
O=c1cccc2n1C[C@@H]1CNC[C@H]2C1 [CYTISINICLINE] |  |  |  |  |  |  |  |  |  |  |  |  |  |  |  |  |  |  | Ki [1]: 1 nM; Ki [2]: 8000 nM
c1cnc2cc3c(cc2n1)[C@@H]1CNC[C@H]3C1 [VARENICLINE] |  |  |  |  |  |  |  |  |  |  |  |  |  |  |  |  |  |  | Ki [3]: 300 nM; EC50 [4]: 18000 nM
CC(C)Oc1cncc(C2=CC3CC(C2)CN(C)C3)c1 (stereo not given) | 10% | 21300 nM | 15% | > 10000 nM | 879 nM | > 10000 nM | 60% | 2.2 nM | 3.3% | 3500 nM | > 10000 nM | 63% | 1730 nM | 1% | > 10000 nM | 0.2% | 690 nM | > 10000 nM | 
CN1C[C@H]2C=C(c3cccnc3)C[C@H](C2)C1 | 19% | 3800 nM | 31% | 74 nM | > 10000 nM | > 10000 nM | 100% | 2.1 nM | 11% | 3500 nM | > 10000 nM | 27% | 534 nM | 19% | 7660 nM | 7% | 300 nM | 7530 nM | 
C1=C(c2cccnc2)C[C@H]2CNC[C@@H]1C2 | 40% | 30 nM | 142% | 1.2 nM | 0.95 nM | 2.3 nM | 20% | 0.2 nM | 129% | 100 nM | 14 nM | 73% | 4 nM | 114% | 12 nM | 110% | 0.95 nM | 37 nM | Ratio (Homo sapiens [23]): 15; Ratio Ki (Homo sapiens [24]): 20
CN1C[C@@H]2C=C(c3cccnc3)C[C@@H](C2)C1 | 18% | 6000 nM | 25% | 70 nM | 855 nM | 6660 nM | 87% | 9.4 nM | 17% | 3100 nM | > 10000 nM | 13% | 1800 nM | 53% | > 10000 nM | 9% | 320 nM | > 10000 nM | 
C1=C(c2cncc(Oc3ccccc3)c2)CC2CNCC1C2 (stereo not given) | 9% | 350 nM | 101% | 22 nM | 718 nM | 62 nM | 31% | 0.7 nM | 30% | 590 nM | > 10000 nM | 57% | 1.9 nM | 52% | 654 nM | 0% | 4.8 nM | 23 nM | 
C1=C(c2cccnc2)C[C@@H]2CNC[C@H]1C2 | 32% | 20 nM | 139% | 1.3 nM | 1.4 nM | 2.3 nM | 28% | 0.1 nM | 131% | 50 nM | 15 nM | 49% | 23 nM | 111% | 35 nM | 82% | 1 nM | 73 nM | Ratio (Homo sapiens [23]): 15; Ratio Ki (Homo sapiens [24]): 230
CN1CCC[C@H]1c1cccnc1 [NICOTINE] |  |  |  |  |  |  |  |  |  |  |  |  |  |  |  |  |  |  | Ki [25]: 244 nM
CC(C)Oc1cncc(C2=CC3CNCC(C2)C3)c1 (stereo not given) | 11% | 2800 nM | 160% | 105 nM | 1090 nM | 164 nM | 92% | 0.26 nM | 54% | 1400 nM | > 10000 nM | 86% | 4.8 nM | 75% | 562 nM | 3% | 2.6 nM | 69 nM | 
